The test system of data set [1] is unilaterally lesioned rats. As to the kind of experiment: L-dopa dependent abnormal involuntary movements. Format: in vivo, rat. As to conditions: for Normalized total AIMs score, percent relative to vehicle control: 10 mg/kg.
The subject of a further data set is rat. As to conditions: ref ScienceLab.com; cited from earlier work.
The subject of a further data set is D3 dopamine receptor. As to conditions: transfected CHO cells; maximum 10^-5 M; ref Grundt et al., 2005; cited from earlier work.
The target in a further data set is D3 dopamine receptors (Homo sapiens, UniProt P35462). Type of data set: cell-based. As to conditions: transfected HEK cells; test ligand 10 nM; relative to quinpirole.
A further data set concerns D2 dopamine receptor. As to conditions: transfected CHO cells; maximum 10^-5 M; ref Grundt et al., 2005; cited from earlier work.
For data set [2], the target named is human D2 dopamine receptor. The note with it: read-out: Ki at dopamine D2 receptors; ref Grundt et al., 2005; cited from earlier work.
Data set [3] has as its system unilaterally lesioned rats. As to the kind of experiment: Rotarod test of motor performance and coordination. Format: in vivo, rat. The note with it: 10 mg/kg i.p.; 30 and 60 minutes post drug administration; p ≥ 0.10.
Data set [4] concerns unilaterally lesioned rats. As to the kind of experiment: Apomorphine-dependent AIMs in unilaterally lesioned rats. Format: in vivo, rat. In outline: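 Unilaterally lesioned rats received the test compound (10 mg/kg i.p.) or vehicle, immediately followed by apomorphine 0.05 mg/kg s.c. Total AIMs scores were summed over time and expressed as percent of vehicle control, as mean ± S.E.M., n = 12. Periods analysed: 0–60, 0–40 and 50–60 min.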

The subject of data set [5] is unilaterally lesioned rats. As to the kind of experiment: Cylinder test of forelimb usage. As to conditions: PG01042 10 mg/kg with L-dopa/benserazide 8 mg/kg each. Type of data set: in vivo, rat. In outline:
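Unilaterally lesioned rats received saline, L-dopa plus benserazide (8 mg/kg each), or these with the test compound (10 mg/kg). In the cylinder, an observer scored which forelimb first touched the Plexiglas wall (left, right or both) during rearing. The right forelimb was contralateral to the lesion. Scoring began 12 min (5 min) and 20 min (until >13 touches/rat) post injection. Read-out was percent usage, n = 7.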

Data set [6] has as its system human D3 dopamine receptor. As to conditions: binding; ref Grundt et al., 2005; cited from earlier work.
The mark [7] stands for this setting: 10 mg/kg i.p., 0 min pretreatment, L-dopa/benserazide 8 mg/kg each, n = 12.

Structures are written as SMILES. Where “and” joins values, the source holds several entries; their conditions need not be identical. Equal values may be shown once.

Consider five compounds from paper PMC3820002 (Neuropharmacology, 2010).

By Ki is commonly meant the dissociation constant of the complex between target and ligand, obtained from inhibition or displacement.

D3 dopamine receptors, sequence (P35462 whole entry): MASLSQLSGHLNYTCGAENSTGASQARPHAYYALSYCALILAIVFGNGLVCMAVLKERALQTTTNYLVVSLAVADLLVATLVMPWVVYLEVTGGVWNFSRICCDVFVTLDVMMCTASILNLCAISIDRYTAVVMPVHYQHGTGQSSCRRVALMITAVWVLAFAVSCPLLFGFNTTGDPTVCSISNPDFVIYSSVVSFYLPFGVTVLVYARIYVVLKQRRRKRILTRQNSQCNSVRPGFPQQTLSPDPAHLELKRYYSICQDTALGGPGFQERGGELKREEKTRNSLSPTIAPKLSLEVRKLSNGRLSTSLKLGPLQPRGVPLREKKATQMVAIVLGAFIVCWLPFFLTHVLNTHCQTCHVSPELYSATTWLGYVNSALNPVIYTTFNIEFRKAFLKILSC

On to `COc1ccccc1N1CCN(CCN(C(=O)C2CCCCC2)c2ccccn2)CC1` [WAY 100635, reference compound], for which the “Reduction in the attenuation of total AIMs score by PG01037” value in data set [1] (WAY 100635 1 mg/kg 10 min before PG01037 3 mg/kg, L-dopa 8 mg/kg i.p.) was “no reduction”.

Take `C[S+](C)[O-]` [DMSO, dimethylsulfoxide]: the “Oral acute LD50” value with rat was 14500 mg/kg.

Turning to `O=C(NC/C=C/CN1CCN(c2cccc(Cl)c2Cl)CC1)c1ccc(-c2ccccn2)cc1` [PG01037, (E)-N-(4-(4-(2,3-dichlorophenyl)piperazin-1-yl)but-2-enyl)-4-(pyridin-2-yl)benzamide], the “Intrinsic activity at D3 receptors, mitogenic assay” value with D3 dopamine receptor is recorded as “antagonist”. At D3 dopamine receptors, the “Intrinsic activity at D3 receptors, adenylyl cyclase inhibition” value is given as “antagonist”.

For `Cl.O=C1CC2(CCCC2)CC(=O)N1CCCCN1CCN(c2ncccn2)CC1` [buspirone, N-[4-[4-(2-pyrimidinyl)-1-piperazinyl]butyl]-8-azaspiro[4.5]decane-7,9-dione hydrochloride, reference compound], the “%Reduction of total AIMs values” in data set [1] (buspirone 1 mg/kg i.p. with L-dopa 8 mg/kg and benserazide 8 mg/kg, n = 12) was determined as 34.8 ± 6.2%. For the same compound, in data set [1] (buspirone 4 mg/kg 30 minutes prior to L-dopa 8 mg/kg i.p., p < 0.001, n = 10), the “Effect on total AIM scores versus vehicle control” value is recorded as “significant reduction”.

Take `O=C(NCCCCN1CCN(c2cccc(Cl)c2Cl)CC1)c1ccc(-c2cccnc2)cc1` [PG01042, N-(4-(4-(2,3-dichlorophenyl)piperazin-1-yl)butyl)-4-(pyridin-3-yl)benzamide]: in [1] (1 mg/kg i.p., 0 min pretreatment, L-dopa/benserazide 8 mg/kg each, n = 12), the “Mean reduction in the total AIMs score” value is reported as 8.4 ± 7.3%. In addition, in data set [1] (3 mg/kg i.p., 0 min pretreatment, L-dopa/benserazide 8 mg/kg each, n = 12, dose response experiment), the “Mean reduction in the total AIMs score” value is 25.2 ± 4.4%. Besides, in data set [1] (setting [7]), the “Percent reduction of axial twisting AIM score” value is 78.5 ± 4.6%; the “Percent reduction of forelimb movement AIM score” value was 56% and 56.0 ± 3.1%; the “Percent reduction of locomotion AIM score” value is listed as 80.4 ± 9.5%; the “Percent reduction of orolingual AIM score” value is 76.5 ± 10.8%. Also, the “Precipitation of AIMs by test drug alone” value in data set [1] (10 mg/kg i.p., during the 60 min pretreatment period before L-dopa) is recorded as “did not precipitate any AIMs”. Further, the “Normalized total AIMs score, percent relative to vehicle control” value in [1] (0 minutes pretreatment before L-dopa/benserazide 8 mg/kg) stood at 29.4 ± 6.1%. Moreover, the “Normalized total AIMs score, percent relative to vehicle control” value in [1] (60 minutes pretreatment before L-dopa/benserazide 8 mg/kg) was determined as 68.0 ± 8.6%. The “Effect on total AIM scores versus vehicle control” value in data set [1] (PG01042 3 mg/kg simultaneously with L-dopa 8 mg/kg i.p., F(1,22) = 14.4, n = 12) is given as “significantly attenuate”. Also, the “IC50 for attenuation of total AIMs score, linear regression analysis” value in data set [1] (i.p., 0 min pretreatment, doses 0 to 10 mg/kg, L-dopa/benserazide 8 mg/kg each) is listed as 6.6 mg/kg. Besides, in data set [1] (i.p., 0 min pretreatment, curve constrained to 0 and 100%, r^2 = 0.98), the “IC50 for attenuation of total AIMs score, one site fit” value came out at 5.6 mg/kg. The “Intrinsic activity at D2 receptors, mitogenic assay” value with D2 dopamine receptor is recorded as “partial agonist”. In addition, the “Intrinsic activity at D3 receptors, mitogenic assay” value in the data set with D3 dopamine receptor is on record as “partial agonist”. The inhibition constant Ki in data set [2] was 18.2 nM. Besides, the “Latency to fall on rotarod versus vehicle control” value in [3] is “no statistical significant difference”. The “Percent reduction in the total AIMs score, apomorphine-dependent” value in data set [4] (10 mg/kg i.p. simultaneously with apomorphine 0.05 mg/kg s.c., 0 to 60 minutes, n = 12) is recorded as 14.5 ± 3.0%. Further, the “Percent attenuation of the AIMs minus locomotor scores, apomorphine-dependent” value in data set [4] (PG01042 simultaneously with apomorphine 0.05 mg/kg s.c., whole time period) is “approximately 15%”. In [5] (12 minutes post injection, n = 7), the “Use of right (compromised) forelimb” value is recorded as 70.1 ± 2.3%. Also, the “Use of right paw” value in data set [5] (20 minutes post injection) came to 85.0 ± 4.6%. Besides, in data set [6], the “D3 selectivity compared to the D2 dopamine receptor subtype” value is 39 fold and > 39 fold. In addition, on D3 dopamine receptors, the “Intrinsic activity at D3 receptors, adenylyl cyclase inhibition” value is “agonist”.
